Experimental data as given in ChEMBL document CHEMBL1149438, “Antimalarial activity of 4-(5-trifluoromethyl-1H-pyrazol-1-yl)-chloroquine analogues” (Bioorg Med Chem Lett, 2006).
Converted amounts (≈) assume the structure as drawn.

Experiments:
Plasmodium falciparum = assay: Antimalarial activity against chloroquine-resistant Plasmodium falciparum W2 infected human erythrocytes; assay type: functional, organism-based
Method in brief: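 P. falciparum W2 (chloroquine-resistant) grown in human O+ erythrocytes, RPMI 1640 with 10% human plasma. Sorbitol-synchronized trophozoites plated at 2% parasitaemia, 2.5% haematocrit. Molecules dissolved in ethanol, serially diluted in hypoxanthine-free RPMI 1640, chloroquine reference run in parallel. Growth read by [³H]hypoxanthine incorporation. IC50 taken relative to drug-free control cultures.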

Plasmodium berghei [1] = assay: Growth inhibition of Plasmodium berghei infected BALB/c mice (Mus musculus) at 20 mg/kg perorallydose; assay type: functional, NK65; design: scale not given: the % may be the effect or the level left; conditions: route oral
Method in brief: (§1)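 Balb/c mice infected with blood-stage P. berghei, 6 per group, given 20 mg/kg orally or subcutaneously. Controls were untreated or saline-treated mice, plus mice given non-curative chloroquine. Blood smears were methanol-fixed and Giemsa-stained, and parasitaemia was counted in 1000 to 6000 erythrocytes. Percent reduction of parasite growth is relative to non-treated mice at day 7 post-inoculation.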

Plasmodium berghei [2] = assay: Growth inhibition of Plasmodium berghei infected BALB/c mice (Mus musculus) at 20 mg/kg subcutaneous dose; assay type: functional, NK65; design: scale not given: the % may be the effect or the level left; method in brief: as §1
Plasmodium berghei [3] = assay: Growth inhibition of Plasmodium berghei in BALB/c mice (Mus musculus) at 15 mg/kg peroral dose; assay type: functional, NK65; design: scale not given: the % may be the effect or the level left; conditions: route oral
Plasmodium berghei [4] = assay: Growth inhibition of Plasmodium berghei infected BALB/c mice (Mus musculus) at 15 mg/kg subcutaneous dose; assay type: functional, NK65; design: scale not given: the % may be the effect or the level left

Row | SMILES | IC50 (Plasmodium falciparum) [mg/L] | further results
1 | FC(F)(F)c1cc(-c2ccc(-c3ccccc3)cc2)nn1-c1ccnc2cc(Cl)ccc12 | 18.5 (≈ 41.2 µM) | –
2 | OC1(C(F)(F)F)CC(c2ccc(Cl)cc2)=NN1c1ccnc2cc(Cl)ccc12 (stereo not given) | 1.69 (≈ 3.97 µM) | Activity (Plasmodium berghei [1]): 0%; Activity (Plasmodium berghei [2]): 47%
3 | Cc1ccc(C2=NN(c3ccnc4cc(Cl)ccc34)C(O)(C(F)(F)F)C2)cc1 (stereo not given) | 3.04 (≈ 7.49 µM) | –
4 | OC1(C(F)(F)F)CC(c2ccc(F)cc2)=NN1c1ccnc2cc(Cl)ccc12 (stereo not given) | 2.13 (≈ 5.2 µM) | –
5 | O=[N+]([O-])c1ccc(C2=NN(c3ccnc4cc(Cl)ccc34)C(O)(C(F)(F)F)C2)cc1 (stereo not given) | 5.71 (≈ 13.1 µM) | –
6 | OC1(C(F)(F)F)CC(c2ccccc2)=NN1c1ccnc2cc(Cl)ccc12 (stereo not given) | 1.39 (≈ 3.55 µM) | Activity (Plasmodium berghei [1]): 0%; Activity (Plasmodium berghei [2]): 0%
7 | FC(F)(F)c1cc(-c2ccc(Br)cc2)nn1-c1ccnc2cc(Cl)ccc12 | > 50 | –
8 | CCN(CC)CCCC(C)Nc1ccnc2cc(Cl)ccc12 (stereo not given) [CHLOROQUINE] | – | Activity (Plasmodium berghei [3]): 53%; Activity (Plasmodium berghei [4]): 100%
9 | Cc1ccc(-c2cc(C(F)(F)F)n(-c3ccnc4cc(Cl)ccc34)n2)cc1 | > 50 | –
10 | Fc1ccc(-c2cc(C(F)(F)F)n(-c3ccnc4cc(Cl)ccc34)n2)cc1 | 27.6 (≈ 70.5 µM) | –
11 | OC1(C(F)(F)F)CC(c2ccc(Br)cc2)=NN1c1ccnc2cc(Cl)ccc12 (stereo not given) | 1.55 (≈ 3.29 µM) | Activity (Plasmodium berghei [1]): 0%; Activity (Plasmodium berghei [2]): 82%
12 | COc1ccc(C2=NN(c3ccnc4cc(Cl)ccc34)C(O)(C(F)(F)F)C2)cc1 (stereo not given) | > 50 | –
13 | COc1ccc(-c2cc(C(F)(F)F)n(-c3ccnc4cc(Cl)ccc34)n2)cc1 | > 50 | –
14 | O=[N+]([O-])c1ccc(-c2cc(C(F)(F)F)n(-c3ccnc4cc(Cl)ccc34)n2)cc1 | > 50 | –
15 | FC(F)(F)c1cc(-c2ccccc2)nn1-c1ccnc2cc(Cl)ccc12 | 9.53 (≈ 25.5 µM) | –
16 | FC(F)(F)c1cc(-c2ccc(Cl)cc2)nn1-c1ccnc2cc(Cl)ccc12 | > 50 | –
17 | OC1(C(F)(F)F)CC(c2ccc(-c3ccccc3)cc2)=NN1c1ccnc2cc(Cl)ccc12 (stereo not given) | 2.12 (≈ 4.53 µM) | –
18 | Cc1cc(C(F)(F)F)n(-c2ccnc3cc(Cl)ccc23)n1 | 4.29 (≈ 13.8 µM) | –
